Results from ChEMBL document CHEMBL1126202, “Dual-action penems and carbapenems” (J Med Chem, 1992).
≈ marks a conversion by molar mass, not a printed value.

Experiments:
[1] = system: Bacteroides thetaiotaomicron; test: In vitro antibacterial activity against Bacteroides thetaiotaomicron 62B; type: functional
Summary of the method: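 Anaerobic MICs were determined in microtiter plates in Schaedler's broth supplemented with coenzyme I and hemin. Incubation was under an oxygen-free hydrogen-carbon dioxide atmosphere.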

[2] = system: Bacteroides fragilis; test: In vitro antibacterial activity against Bacteroides fragilis F117A; type: functional
Summary of the method: (§1)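 MIC by broth dilution in microtiter plates, run in an oxygen-free hydrogen–carbon dioxide atmosphere. Medium: Schaedler's broth with coenzyme I and hemin added.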

[3] = system: Clostridioides difficile; test: In vitro antibacterial activity against Clostridium difficile 651; type: functional
[4] = system: Clostridium perfringens; test: In vitro antibacterial activity against Clostridium perfringens 13424; type: functional; summary of the method: as §1
[5] = system: Bacteroides fragilis; test: In vitro antibacterial activity against bacteroides fragilis S2; type: functional
Summary of the method: (§2)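 Anaerobic MIC, run in microtiter plates in Schaedler's broth supplemented with coenzyme I and hemin. Incubated in an oxygen-free hydrogen–carbon dioxide atmosphere.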

[6] = system: Hathewaya histolytica; test: In vitro antibacterial activity against clostridium histolyticum 503-86; type: functional; summary of the method: as §2
[7] = system: Escherichia coli; test: In vitro antibacterial activity against Escherichia coli 25922; type: functional
Summary of the method: (§3)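 MIC was determined by agar dilution on Mueller-Hinton agar. Serial 2-fold aqueous dilutions were diluted 10-fold in agar to give final concentrations of 128 to 0.0156 μg/mL. Plates were inoculated by Steers replicator with overnight broth cultures diluted 100-fold.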

[8] = system: Escherichia coli; test: In vitro antibacterial activity against Escherichia coli 257; type: functional
[9] = system: Escherichia coli; test: In vitro antibacterial activity against Escherichia coli TEM-1 (constitutive beta-lactamase producer); type: functional; summary of the method: as §3
[10] = system: Enterobacter cloacae; test: In vitro antibacterial activity against enterobacter cloacae P99 (constitutive beta-lactamase producer); type: functional; summary of the method: as §3
[11] = system: Klebsiella pneumoniae; test: In vitro antibacterial activity against klebsiella pneumoniae A; type: functional
Summary of the method: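 Agar-dilution MIC on Mueller-Hinton agar. Serial 2-fold dilutions were made in water, giving final agar concentrations of 128 to 0.0156 μg/mL. Inoculum was an overnight broth culture diluted 100-fold, applied with a multipoint replicator.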

[12] = system: Proteus mirabilis; test: In vitro antibacterial activity against Proteus mirabilis 90; type: functional
Summary of the method: (§4)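 Proteus MICs were determined by agar dilution on Mueller-Hinton agar containing 3% agar. Serial 2-fold dilutions gave final concentrations of 128 to 0.0156 μg/mL. Plates were replicator-inoculated with 100-fold-diluted overnight broth cultures.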

[13] = system: Pseudomonas aeruginosa; test: In vitro antibacterial activity against Ps. aeruginosa 18SH (constitutive beta-lactamase producer); type: functional; summary of the method: as §3
[14] = system: Pseudomonas aeruginosa; test: In vitro antibacterial activity against Pseudomonas aeruginosa 8780; type: functional; summary of the method: as §3
[15] = system: Proteus vulgaris; test: In vitro antibacterial activity against proteus vulgaris ATCC 6380 (constitutive beta-lactamase producer); type: functional; summary of the method: as §4
[16] = system: Staphylococcus aureus; test: In vitro antibacterial activity against Staphylococcus aureus 67(methicillin resistant); type: functional
Summary of the method: (§5)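 MIC by agar dilution on Mueller-Hinton agar. Compounds were serially 2-fold diluted in water, final 128 to 0.0156 μg/mL in agar. Inoculum: overnight broth culture diluted 100-fold, applied with a Steers replicator.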

[17] = system: Staphylococcus aureus; test: (§6) In vitro antibacterial activity against Staphylococcus aureus 753 (constitutive beta-lactamase producer); type: functional; summary of the method: as §5
[18] = system: Streptococcus pyogenes; test: In vitro antibacterial activity against Streptococcus pyogenes 4; type: functional
Summary of the method: (§7)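 Streptococcal MICs were determined by agar dilution on brain heart infusion agar supplemented with 20 units/mL bovine liver catalase. Final concentrations were 128 to 0.0156 μg/mL from 2-fold dilutions. Inocula were overnight broth cultures diluted 100-fold, applied by Steers replicator.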

[19] = system: Serratia marcescens; test: In vitro antibacterial activity against serratia marcescens SM (constitutive beta-lactamase producer); type: functional; summary of the method: as §3
[20] = system: Staphylococcus aureus; test: In vitro antibacterial activity against staphylococcus aureus smith; type: functional; summary of the method: as §3
[21] = system: Streptococcus pneumoniae; test: In vitro antibacterial activity against streptococcus pneumoniae 6301; type: functional; summary of the method: as §7
[22] = system: Citrobacter freundii; test: In vitro antibacterial activity against citrobacter freundii BS-16 (constitutive beta-lactamase producer); type: functional; summary of the method: as §3
[23] = system: Clostridioides difficile; test: In vitro antibacterial activity against Clostridium difficile 701; type: functional
[24] = system: Escherichia coli; test: Effect on replication DNA biosynthesis in Escherichia coli H560 (permeabilised cells).; type: functional, organism-based
Summary of the method: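 Toluene-permeabilized E. coli H560 cells were used. Replicative DNA synthesis was measured as ATP-dependent [3H]thymidine incorporation into trichloroacetic acid-insoluble material. IC50 is the concentration giving 50% inhibition.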

[25] = system: Escherichia coli; test: In vitro antibacterial activity against Escherichia coli UB1005 (nalidixic acid-resistant strain); type: functional; summary of the method: as §3
[26] = Stability in pH 7.4 phosphate buffer at 37 degree C.; type: physicochemical
Summary of the method: (§8)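 Compounds were held in pH 7.4 phosphate buffer at 37 °C and monitored by reverse-phase HPLC on a PRP-1 column with UV detection at 275–286 nm. The mobile phase was 0.01 M tetradecyltrimethylammonium bromide in pH 8.2 phosphate/acetonitrile. Product-peak decline was followed to at least 50%, and half-life was taken from semilogarithmic plots.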

[27] = Stability in pH 7.4 phosphate buffer at 37 degree C; type: physicochemical; summary of the method: as §8
[28] = system: Staphylococcus aureus; test: as §6; type: functional; summary of the method: as §3; remark: listed apart in the source

SMILES | MIC [1] | MIC [2] | MIC [4] | MIC [7] | MIC [8] | MIC [9] | MIC [10] | MIC [11] | MIC [12] | MIC [13] | MIC [14] | MIC [15] | MIC [16] | MIC [18] | MIC [19] | MIC [20] | MIC [21] | MIC [22] | IC50 [24] | MIC [25] | other results
CN1CCN(c2c(F)cc3c(=O)c(C(=O)O)cn(CCF)c3c2F)CC1 [FLEROXACIN] | 64 µg/mL (≈ 173 µM) | 64 µg/mL (≈ 173 µM) | 0.5 µg/mL (≈ 1.35 µM) | 0.03 µg/mL (≈ 0.0812 µM) | 0.0313 µg/mL (≈ 0.0847 µM) | 0.0625 µg/mL (≈ 0.169 µM) | 0.0313 µg/mL (≈ 0.0847 µM) | 0.0625 µg/mL (≈ 0.169 µM) | 0.25 µg/mL (≈ 0.677 µM) | 1 µg/mL (≈ 2.71 µM) | 2 µg/mL (≈ 5.42 µM) | 0.0625 µg/mL (≈ 0.169 µM) | 0.5 µg/mL (≈ 1.35 µM) | 2 µg/mL (≈ 5.42 µM) | 0.0625 µg/mL (≈ 0.169 µM) | 0.25 µg/mL (≈ 0.677 µM) | 4 µg/mL (≈ 10.8 µM) | 0.125 µg/mL (≈ 0.338 µM) | 1 µg/mL (≈ 2.71 µM) | 0.5 µg/mL (≈ 1.35 µM) | MIC [3]: 16 µg/mL (≈ 43.3 µM); MIC [5]: 8 µg/mL (≈ 21.7 µM); MIC [6]: 0.25 µg/mL (≈ 0.677 µM); MIC [17]: 0.5 µg/mL (≈ 1.35 µM); MIC [23]: 16 µg/mL (≈ 43.3 µM)
C[C@@H](O)[C@H]1C(=O)N2C(C(=O)[O-])=C(COC(=O)c3cn(CCF)c4c(F)c(N5CCN(C)CC5)c(F)cc4c3=O)C[C@H]12.[Na+] | 4 µg/mL | 1 µg/mL | < 0.125 µg/mL | 0.12 µg/mL | 0.125 µg/mL | 0.125 µg/mL | 0.125 µg/mL | 0.25 µg/mL | 1 µg/mL | 2 µg/mL | 4 µg/mL | 0.25 µg/mL | 1 µg/mL | 0.0157 µg/mL | 0.25 µg/mL | 0.125 µg/mL | 0.0157 µg/mL | 0.25 µg/mL | 10 µg/mL | 1 µg/mL | half-life [26]: 11 h; MIC [5]: < 0.125 µg/mL; MIC [17]: 1 µg/mL; MIC [23]: 4 µg/mL
O=C([O-])C1=C(COC(=O)N2CCN(c3cc4c(cc3F)c(=O)c(C(=O)O)cn4C3CC3)CC2)SC2CC(=O)N12.[Na+] (stereo not drawn) | – | – | – | 0.25 µg/mL | 0.25 µg/mL | 0.125 µg/mL | 0.125 µg/mL | 0.25 µg/mL | 1 µg/mL | 4 µg/mL | 16 µg/mL | 0.25 µg/mL | 1 µg/mL | 0.125 µg/mL | 0.25 µg/mL | 1 µg/mL | 0.125 µg/mL | 0.25 µg/mL | 2 µg/mL | 2 µg/mL | half-life [27]: 16 h; MIC [28]: 2 µg/mL
